Data set [1] deals with Leishmania donovani. As to the kind of experiment: Antileishmanial activity against Leishmania donovani promastigotes at 10 uM. The format is functional.
Data set [2] deals with Leishmania donovani. The data set is described as follows: Antileishmanial activity against Leishmania donovani promastigotes in RAW cells assessed as reduction in infection. The format is functional. Set-up: scale not given: the % may be the effect or the level left. The essentials:
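RAW 264.7 macrophages (1 × 10^6) plated 2 h, infected 6 h with stationary-phase luciferase-transfected L. donovani promastigotes at 20:1 parasite:macrophage; free parasites washed off with PBS; compound-treated; survival by luciferase luminescence 24 h later; triplicate; % reduction in infection versus untreated wells.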

For the next data set, the system named is Vero. As to the kind of experiment: Cytotoxicity against african green monkey Vero cells. The data set is classed as cell-based. As to conditions: Chlorocebus sabaeus.
Data set [3] has as its system Leishmania donovani. The data set is described as follows: Antileishmanial activity against Leishmania donovani axenic amastigotes. The data set is classed as functional, organism-based. The essentials: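 L. donovani amastigote-like parasites (WHO MHOM/SD/62/1S-CL2D), axenic; 3-day growth inhibition assay read with tetrazolium dye-based CellTiter reagent; IC50 determined.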

The subject of data set [4] is Trypanosoma brucei brucei. As to the kind of experiment: Antitrypanosomal activity against Trypanosoma brucei brucei MITat 1.2 variant 221. The data set is classed as functional, organism-based. In outline:
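Bloodstream-form parasites (MITat 1.2, variant 221) grown axenically in HMI-9 medium, run by a previously reported protocol. Pentamidine and suramin included as standards. IC50 taken as the mean of three tests done on different days.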

The test system of data set [5] is Leishmania donovani. As to the kind of experiment: Antileishmanial activity against Leishmania donovani promastigotes at 1 uM. The data set is classed as functional.
For data set [6], the system named is Leishmania donovani. The data set is described as follows: Antileishmanial activity against Leishmania donovani promastigotes at 100 uM. The format is functional.
A further data set relates to RAW. As to the kind of experiment: Cytotoxicity against mouse RAW cells. The data set is classed as cell-based. The essentials: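 RAW 264.7 murine macrophages in DMEM with 10% heat-inactivated FBS, antibiotics, 2 mM L-glutamine at 37 °C, 5% CO2; 1 × 10^5 cells treated or untreated with compounds for 48 h; viability read with alamarBlue.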

A word on the inhibition: it is the drop in the measured response relative to a control, in per cent. In general, IC50 refers to the concentration that gives 50% inhibition. Regarding `COc1ccc2c(c1OC)[C@H](CC(C)=O)N(C)c1c-2ccc2cc3c(cc12)OCO3`, the inhibition at 10 µM with Leishmania donovani [1] is 87%. In addition, the Activity with Leishmania donovani [2] was determined as 57.4%. Further, the IC50 in the data set with Vero was determined as 15.3 µM; with Leishmania donovani [3] it was 6.6 µM; in data set [4] it was 3.9 µM. The compound also displayed an inhibition at 1 µM in the data set with Leishmania donovani [5] of 23%. In the data set with Leishmania donovani [6], this compound returned an inhibition at 100 µM of 100%.
On to `COc1ccc2c(c1OC)CN(C)c1c-2ccc2cc3c(cc12)OCO3` [DIHYDROCHELERYTHRINE], for which, in the data set on Leishmania donovani [1], the inhibition at 10 µM was determined as 89%. Besides, the Activity with Leishmania donovani [2] is 70.9%. Further, the IC50 stood at 35.4 µM in the data set with Vero, 2 µM in the data set on Leishmania donovani [3] and 0.8 µM in data set [4]. In the data set on Leishmania donovani [5], the inhibition at 1 µM stood at 36%. In the data set with Leishmania donovani [6], this compound displayed an inhibition at 100 µM of 100%.
With `CC(C)CNC(=O)/C=C/c1ccc2c(c1)OCO2` [FOGARAMIDE], the Activity entry in the data set on RAW is given as “Non-toxic”.
The compound `COc1ccc2c(c1OC)[C@H](CC(C)=O)N(C)c1c-2ccc2cc(O)c(O)cc12` [LUCIDAMINE A] showed an inhibition at 10 µM in the data set on Leishmania donovani [1] of 76%. Also, the Activity result in the data set with RAW is “Toxic”. In addition, the concentration for half-maximal inhibition (IC50) with Vero was found to be 11.6 µM; in the data set on Leishmania donovani [3] it was 10.8 µM; in data set [4], 14.1 µM. This compound came in with an inhibition at 1 µM in the data set on Leishmania donovani [5] of 23%. Also, the inhibition at 100 µM in the data set on Leishmania donovani [6] worked out at 100%.
`C=CC(C)(C)c1c(O)c(O)c(C(C)(C)C=C)c2c3c(ccc12)-c1ccc(OC)c(OC)c1[C@H](CC(C)=O)N3C` [LUCIDAMINE B] returned an inhibition at 10 µM in the data set on Leishmania donovani [1] of 48%. Also, in the data set with RAW, the Activity result is listed as “Toxic”. Further, the IC50 with Vero came out at 17.5 µM; in the data set with Leishmania donovani [3], 6.8 µM; in data set [4], 4.1 µM. The compound further gave an inhibition at 1 µM in the data set with Leishmania donovani [5] of 14%. In addition, the inhibition at 100 µM with Leishmania donovani [6] amounted to 64%.
In the case of `N=C(N)c1ccc(OCCCCCOc2ccc(C(=N)N)cc2)cc1` [PENTAMIDINE], the half-inhibitory concentration (IC50) in the data set with Vero is 13.7 µM; in the data set with Leishmania donovani [3], 1.3 µM; in data set [4], 0.0025 µM.
With `c1cc2c(cc1[C@H]1OC[C@H]3[C@@H]1CO[C@@H]3c1ccc3c(c1)OCO3)OCO2` [SESAMIN], the Activity entry in the data set with RAW was “Non-toxic”.
In the case of `Cc1ccc(C(=O)Nc2ccc(S(=O)(=O)O)c3cc(S(=O)(=O)O)cc(S(=O)(=O)O)c23)cc1NC(=O)c1cccc(NC(=O)Nc2cccc(C(=O)Nc3cc(C(=O)Nc4ccc(S(=O)(=O)O)c5cc(S(=O)(=O)O)cc(S(=O)(=O)O)c45)ccc3C)c2)c1` [SURAMIN], in data set [4], the IC50 came to 0.2 µM.
